According to ChEMBL document CHEMBL1154886, “DNA-damaging, mutagenic, and clastogenic activities of gentiopicroside isolated from Cephalaria kotschyi roots” (J Nat Prod, 2010):

Columns and labels:
[1] = Mutagenic activity in Salmonella Typhimurium TA102 assessed as increase in number of revertants at 40 ug/plate by Ames test absence of S9 fraction (Rvb=290+/-10); type: toxicity; details: salmonella enterica subsp. enterica serovar typhimurium
Method in brief: (§1)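 Microsuspension Ames test, with and without rat liver S9 mix. The S9 is from male Sprague-Dawley rats given Aroclor 1254 (26 mg/mL protein); the final mix is 4% S9, 10 mM G6P and 8 mM NADP. Triplicate plates are incubated 48 h at 37 °C and colonies counted automatically. Values are mean ± SD revertants per plate, tested against spontaneous revertants (Rvb) by Dunnett test.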

[2] = Mutagenic activity in Salmonella Typhimurium TA97a assessed as increase in number of revertants at 100 ug/plate by Ames test presence of S9 fraction (Rvb=154+/-18); type: toxicity; details: salmonella enterica subsp. enterica serovar typhimurium; method in brief: as §1
[3] = Mutagenic activity in Salmonella Typhimurium TA98 assessed as increase in number of revertants at 100 ug/plate by Ames test presence of S9 fraction (Rvb=34+/- 4); type: toxicity; details: salmonella enterica subsp. enterica serovar typhimurium; method in brief: as §1
[4] = Mutagenic activity in Salmonella Typhimurium TA100 assessed as increase in number of revertants at 40 ug/plate by Ames test absence of S9 fraction (Rvb=108+/-5); type: toxicity; details: salmonella enterica subsp. enterica serovar typhimurium; method in brief: as §1
[5] = Mutagenic activity in Salmonella typhimurium TA100 assessed as increase in number of revertants at 100 ug/plate by Ames test presence of S9 fraction (Rvb=124+/-13); type: toxicity; details: salmonella enterica subsp. enterica serovar typhimurium; method in brief: as §1
[6] = Mutagenic activity in Salmonella typhimurium TA97a assessed as increase in number of revertants at 80 ug/plate by Ames test presence of S9 fraction (Rvb=154+/-18); type: toxicity; details: salmonella enterica subsp. enterica serovar typhimurium; method in brief: as §1
[7] = Mutagenic activity in Salmonella typhimurium TA98 assessed as increase in number of revertants at 60 ug/plate by Ames test presence of S9 fraction (Rvb=34+/- 4); type: toxicity; details: salmonella enterica subsp. enterica serovar typhimurium; method in brief: as §1
[8] = Mutagenic activity in Salmonella Typhimurium TA102 assessed as increase in number of revertants at 60 ug/plate by Ames test absence of S9 fraction (Rvb=290+/-10); type: toxicity; details: salmonella enterica subsp. enterica serovar typhimurium; method in brief: as §1
[9] = Mutagenic activity in Salmonella typhimurium TA102 assessed as increase in number of revertants at 80 ug/plate by Ames test presence of S9 fraction (Rvb=369+/-34); type: toxicity; details: salmonella enterica subsp. enterica serovar typhimurium; method in brief: as §1
[10] = Mutagenic activity in Salmonella Typhimurium TA100 assessed as increase in number of revertants at 80 ug/plate by Ames test presence of S9 fraction (Rvb=124+/-13); type: toxicity; details: salmonella enterica subsp. enterica serovar typhimurium; method in brief: as §1
[11] = Mutagenic activity in Salmonella typhimurium TA100 assessed as increase in number of revertants at 80 ug/plate by Ames test absence of S9 fraction (Rvb=108+/-5); type: toxicity; details: salmonella enterica subsp. enterica serovar typhimurium; method in brief: as §1
[12] = Mutagenic activity in Salmonella Typhimurium TA100 assessed as increase in number of revertants at 60 ug/plate by Ames test presence of S9 fraction (Rvb=124+/-13); type: toxicity; details: salmonella enterica subsp. enterica serovar typhimurium; method in brief: as §1
[13] = Mutagenic activity in Salmonella Typhimurium TA97a assessed as increase in number of revertants at 40 ug/plate by Ames test presence of S9 fraction (Rvb=154+/-18); type: toxicity; details: salmonella enterica subsp. enterica serovar typhimurium; method in brief: as §1
[14] = Mutagenic activity in Salmonella typhimurium TA98 assessed as increase in number of revertants at 60 ug/plate by Ames test absence of S9 fraction (Rvb=22+/- 4); type: toxicity; details: salmonella enterica subsp. enterica serovar typhimurium; method in brief: as §1
[15] = Mutagenic activity in Salmonella Typhimurium TA102 assessed as increase in number of revertants at 100 ug/plate by Ames test presence of S9 fraction (Rvb=369+/-34); type: toxicity; details: salmonella enterica subsp. enterica serovar typhimurium; method in brief: as §1
[16] = Mutagenic activity in Salmonella Typhimurium TA97a assessed as increase in number of revertants at 100 ug/plate by Ames test absence of S9 fraction (Rvb=146+/- 8); type: toxicity; details: salmonella enterica subsp. enterica serovar typhimurium; method in brief: as §1
[17] = Mutagenic activity in Salmonella typhimurium TA100 assessed as increase in number of revertants at 60 ug/plate by Ames test absence of S9 fraction (Rvb=108+/-5); type: toxicity; details: salmonella enterica subsp. enterica serovar typhimurium; method in brief: as §1
[18] = Mutagenic activity in Salmonella Typhimurium TA98 assessed as increase in number of revertants at 80 ug/plate by Ames test absence of S9 fraction (Rvb=22+/- 4); type: toxicity; details: salmonella enterica subsp. enterica serovar typhimurium; method in brief: as §1
[19] = Mutagenic activity in Salmonella typhimurium TA98 assessed as increase in number of revertants at 40 ug/plate by Ames test absence of S9 fraction (Rvb=22+/- 4); type: toxicity; details: salmonella enterica subsp. enterica serovar typhimurium; method in brief: as §1
[20] = Mutagenic activity in Salmonella typhimurium TA100 assessed as increase in number of revertants at 40 ug/plate by Ames test presence of S9 fraction (Rvb=124+/-13); type: toxicity; details: salmonella enterica subsp. enterica serovar typhimurium; method in brief: as §1
[21] = Mutagenic activity in Salmonella Typhimurium TA102 assessed as increase in number of revertants at 40 ug/plate by Ames test presence of S9 fraction (Rvb=369+/-34); type: toxicity; details: salmonella enterica subsp. enterica serovar typhimurium; method in brief: as §1
[22] = Mutagenic activity in Salmonella Typhimurium TA102 assessed as increase in number of revertants at 60 ug/plate by Ames test presence of S9 fraction (Rvb=369+/-34); type: toxicity; details: salmonella enterica subsp. enterica serovar typhimurium; method in brief: as §1
[23] = Mutagenic activity in Salmonella Typhimurium TA97a assessed as increase in number of revertants at 40 ug/plate by Ames test absence of S9 fraction (Rvb=146+/- 8); type: toxicity; details: salmonella enterica subsp. enterica serovar typhimurium; method in brief: as §1
[24] = test system: CHO; experiment: Cytotoxicity activity against CHO cells assessed as cell viability after 24 hrs by WST1 test; type: cell-based, Cricetulus griseus; details: chinese hamster
Method in brief: (§2)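 CHO-K1 cells in McCoy's 5A with 10% fetal calf serum are seeded and incubated overnight at 37 °C, 5% CO2. A range of compound concentrations is added in triplicate cultures (final DMSO below 0.2%) for 2 or 24 h. Cells are washed three times in PBS, then given 10% WST1 in medium for 30 min. Viability is read as absorbance at 450 nm.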

[25] = Mutagenic activity in Salmonella typhimurium TA97a assessed as increase in number of revertants at 60 ug/plate by Ames test absence of S9 fraction (Rvb=146+/- 8); type: toxicity; details: salmonella enterica subsp. enterica serovar typhimurium; method in brief: as §1
[26] = Mutagenic activity in Salmonella Typhimurium TA98 assessed as increase in number of revertants at 80 ug/plate by Ames test presence of S9 fraction (Rvb=34+/- 4); type: toxicity; details: salmonella enterica subsp. enterica serovar typhimurium; method in brief: as §1
[27] = Mutagenic activity in Salmonella Typhimurium TA102 assessed as increase in number of revertants at 100 ug/plate by Ames test absence of S9 fraction (Rvb=290+/-10); type: toxicity; details: salmonella enterica subsp. enterica serovar typhimurium; method in brief: as §1
[28] = Mutagenic activity in Salmonella Typhimurium TA102 assessed as increase in number of revertants at 80 ug/plate by Ames test absence of S9 fraction (Rvb=290+/-10); type: toxicity; details: salmonella enterica subsp. enterica serovar typhimurium; method in brief: as §1
[29] = Mutagenic activity in Salmonella Typhimurium TA98 assessed as increase in number of revertants at 100 ug/plate by Ames test absence of S9 fraction (Rvb=22+/- 4); type: toxicity; details: salmonella enterica subsp. enterica serovar typhimurium; method in brief: as §1
[30] = Mutagenic activity in Salmonella typhimurium TA98 assessed as increase in number of revertants at 40 ug/plate by Ames test presence of S9 fraction (Rvb=34+/- 4); type: toxicity; details: salmonella enterica subsp. enterica serovar typhimurium; method in brief: as §1
[31] = Mutagenic activity in Salmonella Typhimurium TA100 assessed as increase in number of revertants at 100 ug/plate by Ames test absence of S9 fraction (Rvb=108+/-5); details: salmonella enterica subsp. enterica serovar typhimurium
[32] = Cytotoxicity activity against CHO cells assessed as cell viability after 2 hrs by WST1 test; type: cell-based, Cricetulus griseus; details: chinese hamster, read-out: Activity; method in brief: as §2
[33] = Mutagenic activity in Salmonella Typhimurium TA97a assessed as increase in number of revertants at 80 ug/plate by Ames test absence of S9 fraction (Rvb=146+/- 8); type: toxicity; details: salmonella enterica subsp. enterica serovar typhimurium; method in brief: as §1
[34] = Mutagenic activity in Salmonella typhimurium TA97a assessed as increase in number of revertants at 60 ug/plate by Ames test presence of S9 fraction (Rvb=154+/-18); type: toxicity; details: salmonella enterica subsp. enterica serovar typhimurium; method in brief: as §1
[35] = Mutagenic activity in Salmonella typhimurium TA97a assessed as increase in number of revertants at 0.002 ug/plate by Ames test absence of S9 fraction (Rvb=146+/- 8); type: toxicity; details: salmonella enterica subsp. enterica serovar typhimurium; method in brief: as §1

C=C[C@@H]1C2=CCOC(=O)C2=CO[C@H]1O[C@@H]1O[C@H](CO)[C@@H](O)[C@H](O)[C@H]1O [GENTIOPICROSIDE]
Activity [1]: 368
Activity [2]: 173
Activity [3]: 31
Activity [4]: 117
Activity [5]: 138
Activity [6]: 178
Activity [7]: 29
Activity [8]: 378
Activity [9]: 413
Activity [10]: 140
Activity [11]: 138
Activity [12]: 116
Activity [13]: 274
Activity [14]: 22
Activity [15]: 385
Activity [16]: 180
Activity [17]: 135
Activity [18]: 26
Activity [19]: 19
Activity [20]: 119
Activity [21]: 376
Activity [22]: 385
Activity [23]: 188
Activity [24]: Non-toxic
Activity [25]: 174
Activity [26]: 28
Activity [27]: 392
Activity [28]: 395
Activity [29]: 26
Activity [30]: 32
Activity [31]: 136
viability at 2 h [32]: 95%
Activity [33]: 180
Activity [34]: 186

COc1ccc2nc3cc(Cl)ccc3c(NCCCNCCCl)c2c1
Activity [35]: 1287
